For series [1], the target named is T1, Cannabinoid receptor 2 (Homo sapiens, UniProt P34972). The series is described as follows: Displacement of [3H]CP55,940 from N-terminal HA-tagged human CB2 receptor expressed in HEK293 cell membranes at 10 uM after 1 hr by microbeta scintillation counting method relative to control. Summed up:
(§1)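 Single-point competition screen against [3H]CP55,940 in HEK293 cells over-expressing 3HA-tagged hCB2 or hCB1. Compounds giving more than 50% displacement went on to full concentration-response curves.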
Background: Displacement assays read how much labelled ligand stays bound in the presence of the test substance.

Series [2] has as its target T1, Cannabinoid receptor 2. The series is described as follows: Displacement of [3H]CP55,940 from N-terminal HA-tagged human CB2 receptor expressed in HEK293 cell membranes after 1 hr by microbeta scintillation counting method. The note with it: read-out: Ki.
The target of series [3] is T2, Cannabinoid receptor 1 (Homo sapiens, UniProt P21554). Nature of the series: Displacement of [3H]CP55,940 from N-terminal HA-tagged human CB1 receptor expressed in HEK293 cell membranes at 10 uM after 1 hr by microbeta scintillation counting method relative to control. Summed up:
as §1

Series [4] addresses T2, Cannabinoid receptor 1. Nature of the series: Displacement of [3H]CP55,940 from N-terminal HA-tagged human CB1 receptor expressed in HEK293 cell membranes after 1 hr by microbeta scintillation counting method. The note with it: read-out: Ki.
The target in series [5] is T1, Cannabinoid receptor 2. The series is described as follows: Activity at N-terminal HA-tagged human CB2 receptor expressed in HEK293 cells transfected with YFP-Epac-RLuc assessed as effect on forskolin-stimulated cAMP level by BRET assay. It is filed as functional, cell-based. Summed up: (§2)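 BRET cAMP biosensor read-out in HEK293 cells expressing HA-tagged human CB1 or CB2, with forskolin stimulation (5 µM). Concentration-response curves; area-under-curve values normalised to forskolin alone = 100% and basal = 0%. EC50 taken for agonists and IC50 for inverse agonists. Mean of at least three independent experiments, each point in duplicate.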
For orientation: cAMP levels reflect the balance of adenylyl cyclase and phosphodiesterase activity.

The target in series [6] is T1, Cannabinoid receptor 2. Nature of the series: Activity at N-terminal HA-tagged human CB2 receptor expressed in HEK293 cells transfected with YFP-Epac-RLuc assessed as effect on forskolin-stimulated cAMP level by BRET assay relative to control. It is filed as functional, cell-based. Summed up: as §2
Series [7] has as its target T2, Cannabinoid receptor 1. The series is described as follows: Activity at N-terminal HA-tagged human CB1 receptor expressed in HEK293 cells transfected with YFP-Epac-RLuc assessed as effect on forskolin-stimulated cAMP level by BRET assay. It is filed as functional, cell-based. Summed up: as §2
Series [8] deals with T2, Cannabinoid receptor 1. Nature of the series: Activity at N-terminal HA-tagged human CB1 receptor expressed in HEK293 cells transfected with YFP-Epac-RLuc assessed as effect on forskolin-stimulated cAMP level by BRET assay relative to control. It is filed as functional, cell-based. Summed up: as §2
Series [9] relates to HEK293. The series is described as follows: Effect on forskolin-stimulated cAMP level in HEK293 cells at 10 uM by BRET assay relative to control. It is filed as ADME, cell-based. The note with it: human, hek293, 10 µM. Summed up:
(§3)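 Wild-type HEK293 cells lacking transfected receptor, tested at 10 µM and 1 µM. Forskolin-stimulated cAMP measured by BRET as a check that responses are receptor-mediated.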

The subject of series [10] is HEK293. The series is described as follows: Effect on forskolin-stimulated cAMP level in HEK293 cells at 1 uM by BRET assay relative to control. It is filed as ADME, cell-based. The note with it: human, hek293, 1 µM. In outline: as §3
Series [11] has as its target Proprotein convertase subtilisin/kexin type 9 (Homo sapiens) (UniProt Q8NBP7). The series is described as follows: Inhibition of PCSK9 (unknown origin).
In series [12] the target is T3, Free fatty acid receptor 4 (Homo sapiens) (UniProt Q5NUL3).
T3 sequence (whole entry): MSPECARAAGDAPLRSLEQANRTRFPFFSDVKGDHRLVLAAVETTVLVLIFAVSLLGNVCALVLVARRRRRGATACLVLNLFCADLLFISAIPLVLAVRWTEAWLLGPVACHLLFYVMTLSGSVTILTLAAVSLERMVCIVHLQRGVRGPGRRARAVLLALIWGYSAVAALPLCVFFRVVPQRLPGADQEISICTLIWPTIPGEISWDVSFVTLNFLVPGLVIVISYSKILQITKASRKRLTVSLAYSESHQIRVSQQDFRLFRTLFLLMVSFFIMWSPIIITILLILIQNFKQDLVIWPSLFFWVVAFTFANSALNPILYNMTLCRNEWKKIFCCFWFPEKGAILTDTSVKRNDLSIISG
Nature of the series: Agonist activity at GPR120 (unknown origin). It is filed as functional.

The target in series [13] is Interleukin-17A (Homo sapiens) (UniProt Q16552). Nature of the series: Inhibition of IL-17 (unknown origin) assessed as disruption of IL-17 protein-protein interaction.
The next series has as its system Leishmania donovani. The series is described as follows: Growth inhibition of Leishmania donovani. It is filed as functional, organism-based.
In series [14] the target is Potassium voltage-gated channel subfamily KQT member 2 (Homo sapiens) (UniProt O43526). Nature of the series: Agonist activity at KCNQ2 (unknown origin).
The target of series [15] is T4, Potassium voltage-gated channel subfamily KQT member 3 (Homo sapiens) (UniProt O43525).
T4 sequence (whole entry): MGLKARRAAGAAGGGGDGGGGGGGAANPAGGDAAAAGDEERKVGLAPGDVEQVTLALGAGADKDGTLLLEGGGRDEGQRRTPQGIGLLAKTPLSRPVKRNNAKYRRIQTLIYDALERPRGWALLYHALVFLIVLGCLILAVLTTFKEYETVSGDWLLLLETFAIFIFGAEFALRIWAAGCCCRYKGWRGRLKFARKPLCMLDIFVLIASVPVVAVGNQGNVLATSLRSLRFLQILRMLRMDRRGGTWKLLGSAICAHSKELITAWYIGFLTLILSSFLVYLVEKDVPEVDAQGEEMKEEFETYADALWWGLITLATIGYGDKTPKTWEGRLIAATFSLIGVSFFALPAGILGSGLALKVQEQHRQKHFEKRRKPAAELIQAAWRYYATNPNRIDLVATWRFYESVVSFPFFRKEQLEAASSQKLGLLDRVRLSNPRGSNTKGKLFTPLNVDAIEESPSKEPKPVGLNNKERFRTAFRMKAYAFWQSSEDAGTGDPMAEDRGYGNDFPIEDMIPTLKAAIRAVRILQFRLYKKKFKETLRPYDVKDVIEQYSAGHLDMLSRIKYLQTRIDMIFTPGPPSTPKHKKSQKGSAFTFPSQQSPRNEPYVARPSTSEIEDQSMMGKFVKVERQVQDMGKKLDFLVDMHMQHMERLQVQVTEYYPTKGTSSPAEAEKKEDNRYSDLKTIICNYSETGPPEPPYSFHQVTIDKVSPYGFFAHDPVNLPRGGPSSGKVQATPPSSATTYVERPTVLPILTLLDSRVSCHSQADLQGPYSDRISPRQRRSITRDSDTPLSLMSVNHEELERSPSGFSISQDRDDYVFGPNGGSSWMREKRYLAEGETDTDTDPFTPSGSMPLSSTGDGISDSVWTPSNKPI
Nature of the series: Agonist activity at KCNQ3 (unknown origin).

Series [16] has as its target T5, Nicotinamide N-methyltransferase (Homo sapiens) (UniProt P40261).
T5 sequence (whole entry): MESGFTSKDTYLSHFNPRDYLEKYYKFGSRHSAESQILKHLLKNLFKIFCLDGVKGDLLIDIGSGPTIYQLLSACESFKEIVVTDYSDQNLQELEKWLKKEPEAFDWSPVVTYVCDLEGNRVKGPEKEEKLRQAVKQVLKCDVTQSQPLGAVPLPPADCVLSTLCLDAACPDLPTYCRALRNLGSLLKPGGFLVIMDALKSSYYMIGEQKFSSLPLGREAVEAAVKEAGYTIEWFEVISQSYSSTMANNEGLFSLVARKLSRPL
The series is described as follows: Inhibition of NNMT (unknown origin).

pKi: −log10 of the molar value. Active and inactive are the calls of the source. No cut-off for these calls is given here.

T2 sequence (P21554 whole entry): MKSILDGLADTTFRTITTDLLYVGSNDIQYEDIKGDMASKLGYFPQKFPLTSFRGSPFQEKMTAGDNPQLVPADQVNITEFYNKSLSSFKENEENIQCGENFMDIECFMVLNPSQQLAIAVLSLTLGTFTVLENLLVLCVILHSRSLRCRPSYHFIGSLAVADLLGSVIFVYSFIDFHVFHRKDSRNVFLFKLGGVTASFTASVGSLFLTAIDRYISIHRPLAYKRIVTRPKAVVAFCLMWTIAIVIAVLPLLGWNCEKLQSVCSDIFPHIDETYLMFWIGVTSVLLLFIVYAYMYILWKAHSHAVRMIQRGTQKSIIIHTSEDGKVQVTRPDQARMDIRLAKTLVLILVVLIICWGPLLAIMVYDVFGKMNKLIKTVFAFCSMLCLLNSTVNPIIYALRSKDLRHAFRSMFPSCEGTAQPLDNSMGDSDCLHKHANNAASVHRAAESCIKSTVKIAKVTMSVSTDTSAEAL
T1 sequence (P34972 whole entry): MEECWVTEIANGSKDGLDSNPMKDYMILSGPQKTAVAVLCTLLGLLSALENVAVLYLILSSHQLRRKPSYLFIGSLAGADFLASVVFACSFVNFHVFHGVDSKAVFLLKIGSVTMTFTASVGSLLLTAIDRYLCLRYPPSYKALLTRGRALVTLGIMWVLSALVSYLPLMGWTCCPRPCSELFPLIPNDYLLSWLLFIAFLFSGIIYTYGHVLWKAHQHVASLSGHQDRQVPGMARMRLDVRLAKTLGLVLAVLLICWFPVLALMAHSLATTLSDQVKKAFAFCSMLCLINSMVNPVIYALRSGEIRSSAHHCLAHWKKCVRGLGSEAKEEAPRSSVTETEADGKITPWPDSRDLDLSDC
Sequence of Interleukin-17A (Homo sapiens) (Q16552 whole entry): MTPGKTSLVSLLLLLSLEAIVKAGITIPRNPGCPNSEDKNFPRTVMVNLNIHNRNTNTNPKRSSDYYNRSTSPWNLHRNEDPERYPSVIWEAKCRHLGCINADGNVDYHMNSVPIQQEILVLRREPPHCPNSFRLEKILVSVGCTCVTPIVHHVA
Sequence of Potassium voltage-gated channel subfamily KQT member 2 (Homo sapiens) (O43526 whole entry): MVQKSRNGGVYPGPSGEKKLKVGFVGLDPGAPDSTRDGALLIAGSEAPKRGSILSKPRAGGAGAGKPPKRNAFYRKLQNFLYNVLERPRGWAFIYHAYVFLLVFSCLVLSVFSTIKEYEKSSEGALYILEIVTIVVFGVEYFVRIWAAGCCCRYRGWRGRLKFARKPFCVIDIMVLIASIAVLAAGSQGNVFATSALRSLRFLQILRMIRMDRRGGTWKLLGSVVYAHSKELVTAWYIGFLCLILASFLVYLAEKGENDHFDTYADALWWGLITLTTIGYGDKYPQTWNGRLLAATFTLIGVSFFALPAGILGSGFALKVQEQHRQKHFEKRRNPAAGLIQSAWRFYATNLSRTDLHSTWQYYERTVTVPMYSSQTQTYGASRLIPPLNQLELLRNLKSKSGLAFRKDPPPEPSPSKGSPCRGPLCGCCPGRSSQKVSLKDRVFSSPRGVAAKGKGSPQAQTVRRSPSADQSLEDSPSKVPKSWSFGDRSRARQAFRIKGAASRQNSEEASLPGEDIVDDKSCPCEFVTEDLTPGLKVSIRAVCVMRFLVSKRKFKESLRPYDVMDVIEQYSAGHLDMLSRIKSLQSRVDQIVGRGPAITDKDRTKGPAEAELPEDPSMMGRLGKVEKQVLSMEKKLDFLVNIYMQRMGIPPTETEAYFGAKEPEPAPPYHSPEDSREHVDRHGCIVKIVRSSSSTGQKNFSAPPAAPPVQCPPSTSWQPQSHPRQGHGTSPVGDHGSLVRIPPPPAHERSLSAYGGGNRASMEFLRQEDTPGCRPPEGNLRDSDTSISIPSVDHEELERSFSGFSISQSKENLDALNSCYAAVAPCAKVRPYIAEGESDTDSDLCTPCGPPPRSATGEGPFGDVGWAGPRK
Sequence of Proprotein convertase subtilisin/kexin type 9 (Homo sapiens) (Q8NBP7 31-152 limits assumed): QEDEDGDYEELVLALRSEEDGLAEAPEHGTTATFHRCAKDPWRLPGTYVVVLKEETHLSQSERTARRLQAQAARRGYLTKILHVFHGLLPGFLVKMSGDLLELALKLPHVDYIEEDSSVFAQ
Sequence of Proprotein convertase subtilisin/kexin type 9 (Homo sapiens) (Q8NBP7 153-692 limits assumed): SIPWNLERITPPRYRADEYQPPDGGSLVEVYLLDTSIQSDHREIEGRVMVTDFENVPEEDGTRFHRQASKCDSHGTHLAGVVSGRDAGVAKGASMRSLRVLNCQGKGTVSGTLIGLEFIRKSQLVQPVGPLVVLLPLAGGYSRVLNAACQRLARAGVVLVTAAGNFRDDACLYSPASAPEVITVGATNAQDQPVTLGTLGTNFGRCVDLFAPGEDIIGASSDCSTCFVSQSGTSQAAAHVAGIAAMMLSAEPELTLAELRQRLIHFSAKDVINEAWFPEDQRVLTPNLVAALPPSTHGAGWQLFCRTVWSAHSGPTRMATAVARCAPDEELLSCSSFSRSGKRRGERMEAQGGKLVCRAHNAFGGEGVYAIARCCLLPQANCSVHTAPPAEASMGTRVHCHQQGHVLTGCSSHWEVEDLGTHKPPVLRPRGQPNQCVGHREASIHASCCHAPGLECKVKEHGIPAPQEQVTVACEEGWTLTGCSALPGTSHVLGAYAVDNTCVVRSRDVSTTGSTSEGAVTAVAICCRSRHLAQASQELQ

In the case of `CCCOc1ccc2c(c1)c(C(=O)c1ccc(OC)cc1)cn2CC1CCOCC1`, the inhibition on Cannabinoid receptor 2 [1] and on Cannabinoid receptor 1 [3] was greater than 50% in each case. Besides, the pKi (usually the Ki on a negative log10 scale, so that one unit is a factor of ten) is 5.87 on Cannabinoid receptor 2 [2] and 5.34 on Cannabinoid receptor 1 [4]. Besides, the outcome (at Cannabinoid receptor 2 [5]; at Cannabinoid receptor 1 [7]; in [12]; in [14]; in series [15]) was inactive. Also, the Emax result on Cannabinoid receptor 2 [6] and at Cannabinoid receptor 1 [8] was “inactive” in each case. Also, the figures for the Activity with HEK293 [9] and in the series on HEK293 [10] were 127.6% and 95%, respectively. The inhibition result in series [11], in series [13] and in series [16] was “inactive” throughout. In addition, in the series on Leishmania donovani, the “growth inhibition (GI)” value was “inactive”.

(Values after ChEMBL document CHEMBL4251662, “Alkyl indole-based cannabinoid type 2 receptor tools: Exploration of linker and fluorophore attachment” (Eur J Med Chem, 2018).)
